In the library only some 2.2% were active in any assay of this set; here they are far more common.
E-sel inducer – E-selectin induction on HUVECs. AID 686992. activation, % at 7.58 µM. HUVEC E-selectin immunofluorescence imaging; normalized: neutral wells 0, TNF-alpha wells 100. 260,000 compounds, 0.37% hits. P16581;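 active = mean E-selectin-positive cell signal at least 10% of the positive control, reached in at least 60% of replicates, without over 20% cell loss; inconclusive = no rule given, readout overlaps actives, possibly toxicity-flagged; inactive = the rest, including those meeting only one limit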
Target sequence (P16581 whole entry, looked up): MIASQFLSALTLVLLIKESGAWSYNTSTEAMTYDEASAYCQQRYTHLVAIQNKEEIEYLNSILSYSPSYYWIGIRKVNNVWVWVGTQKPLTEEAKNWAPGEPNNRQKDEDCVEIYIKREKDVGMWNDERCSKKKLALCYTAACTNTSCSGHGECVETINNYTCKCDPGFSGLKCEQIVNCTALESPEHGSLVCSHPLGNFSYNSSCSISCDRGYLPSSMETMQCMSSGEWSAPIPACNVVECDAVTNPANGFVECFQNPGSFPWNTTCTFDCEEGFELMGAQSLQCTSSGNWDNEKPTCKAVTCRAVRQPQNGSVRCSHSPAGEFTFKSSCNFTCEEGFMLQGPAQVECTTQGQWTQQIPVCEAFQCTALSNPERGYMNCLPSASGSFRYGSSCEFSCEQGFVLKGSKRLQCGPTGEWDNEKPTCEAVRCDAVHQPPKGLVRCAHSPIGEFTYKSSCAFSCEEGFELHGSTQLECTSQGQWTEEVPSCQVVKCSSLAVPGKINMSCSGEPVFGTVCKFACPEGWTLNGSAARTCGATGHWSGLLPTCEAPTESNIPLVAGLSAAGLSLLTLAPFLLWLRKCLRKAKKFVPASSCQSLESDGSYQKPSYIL
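material = human umbilical vein endothelial cells (HUVEC), E-selectin induction | quantity = 3,000 cells/well | medium = EGM-2 growth medium on 0.1% gelatin-coated wells | technique = immunofluorescence imaging | read-out basis = % PE-positive cells | control set = TNF-alpha positive control, DMSO neutral control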
DENV2 CPE – protects cells from dengue virus 2 cytopathic effect | DENV2-infected cells, cytopathic effect rescue, plate reader | CPE inhibition, % at 9.99 µM | 350,000 compounds, 1.7% hits | AID 651640; in the data active = CPE inhibition above about 20%, passing the limit was not always enough; inconclusive = no clear call, values can overlap the other calls; tested in BHK-21 cells
Statin myotox sup – suppressors of simvastatin-induced myotoxicity in C2C12 myotubes; ATP luminescence, 48 h; scaled: DMSO 0, geranylgeraniol control 100; rescue of ATP level, % at 7.49 µM; 330,000 compounds, 0.78% hits; AID 602340;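 active = mean ATP rescue above about 67%, or every replicate alone reaching that limit, limit read from the data, passing the limit was not always enough; inconclusive = no clear call, values can overlap the other calls; inactive = mean under the limit and some replicate under it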;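 note: myotubes were challenged with 10 µM simvastatin during compound exposure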
Each line names hits and unclear results; the compound was inactive in the other large screens.

CC(=O)N(C)C[C@@H]1[C@H](c2ccc(-c3ccc(F)cc3)cc2)[C@H](CO)N1C(C)=O	none (no result: Statin myotox sup)
Cn1ncc(Cl)c1C(=O)Nc1cccnc1	Statin myotox sup 101 (no result: E-sel inducer, DENV2 CPE)
O=C(NCC1CC1)[C@H]1[C@H](CO)[C@H]2Cn3c(ccc(-c4ccccc4F)c3=O)[C@@H]1N2Cc1ccccc1	DENV2 CPE inconclusive
CCCNC(=O)C[C@H]1C[C@H]2c3cc(NC(=O)CN(C)C)ccc3O[C@H]2[C@H](CO)O1	none
COC(=O)c1c(CCl)noc1C(=O)NCC1CCCO1 (centres undefined)	DENV2 CPE 33
CCc1cc(=O)oc2cc(C)cc(OC(C)C(=O)NC(Cc3c[nH]c4ccc(O)cc34)C(=O)O)c12 (centres undefined)	DENV2 CPE 67.7 (no result: E-sel inducer)
C[C@@H](O)C#Cc1cnc2c(c1)C(=O)N([C@@H](C)CO)C[C@H](C)[C@@H](CN(C)C(=O)c1ccccc1)O2	none
COc1ccc(S(=O)(=O)Nc2ccc3c(c2)C(=O)N([C@@H](C)CO)C[C@@H](C)[C@H](CN(C)C(=O)CCCN(C)C)OCCCC[C@@H](C)O3)cc1	DENV2 CPE 31
CCN1CCN(Cc2ccc(NC(=O)c3ccc(C)c(NC(=O)c4nccn4C)c3)cc2C(F)(F)F)CC1	none
C[C@H](CO)N1C[C@H](C)[C@@H](CN(C)CC2CCCCC2)Oc2c(NC(=O)CCCCCC(=O)Nc3ccccc3N)cccc2C1=O	none (no result: Statin myotox sup)
CCCNC(=O)C[C@H]1CC[C@@H]2[C@H](COC[C@H](O)CN2C(=O)c2ccc(F)cc2)O1	none (no result: DENV2 CPE)
COc1ccc(NC(=O)Nc2cccc3c2O[C@@H](CN(C)Cc2ccc(C(=O)Nc4ccccc4N)cc2)[C@@H](C)CN([C@H](C)CO)C3=O)cc1	none (no result: Statin myotox sup)
COCCNC(=O)C[C@@H]1C[C@H]2c3cc(NC(=O)CN(C)C)ccc3O[C@H]2[C@H](CO)O1	none (no result: DENV2 CPE)
C/C=C/c1cccc(-c2nc(C(=O)NCc3ccccc3)cc3c2[C@H](CCO)N([S@@](=O)C(C)(C)C)C3)c1	none
O=C1CN(S(=O)(=O)c2ccccc2)C[C@H]2[C@@H](c3ccc(C#Cc4ccccc4)cc3)[C@H](CO)N12	none (no result: Statin myotox sup)
Cc1ccc(S(=O)(=O)Nc2cccc3c2O[C@@H](CN(C)S(=O)(=O)c2ccc(Cl)cc2)[C@@H](C)CN([C@H](C)CO)C3=O)cc1	none (no result: Statin myotox sup)
COc1ccc(OC)c(S(=O)(=O)Nc2ccccc2C)c1	Statin myotox sup 100 (no result: E-sel inducer)
N#C[C@@H]1[C@@H](c2ccccc2-c2cccc(F)c2)[C@@H](CO)N1C(=O)C1CCC1	DENV2 CPE 29 (no result: Statin myotox sup)
COCc1[nH]nc2c1C(c1ccsc1)C(C#N)=C(N)O2 (centres undefined)	none (no result: DENV2 CPE, Statin myotox sup)
CCC(=O)Nc1ccc2c(c1)C(=O)N(C)C[C@H](OC)[C@@H](C)CN(C(=O)c1cnccn1)[C@H](C)CO2	none
O=C(NCC1CC1)[C@H]1[C@H](CO)[C@H]2Cn3c(ccc(-c4cccnc4)c3=O)[C@@H]1N2C(=O)C1CCC1	none
N#Cc1c2n(c3c(=O)n(Cc4ccc(Cl)cc4)cnc13)CCCCC2	Statin myotox sup 95 (no result: E-sel inducer, DENV2 CPE)
CN1C(=O)c2cc(NC(=O)c3ccc4c(c3)OCO4)ccc2OC[C@H]2O[C@H](CC(=O)O)CC[C@@H]21	DENV2 CPE inconclusive
CC(=O)Cn1c(C(F)(F)F)nc2ccccc21	none (no result: E-sel inducer, DENV2 CPE)
CCCCOc1nc2ccccc2nc1C(C#N)C(=O)NC1CCCCC1 (centres undefined)	Statin myotox sup 107.9 (no result: E-sel inducer, DENV2 CPE)
O=S(=O)(c1ccc(=S)[nH]c1)N1CCN(Cc2ccccc2)CC1	DENV2 CPE 25
C[C@@H]1CCCCO[C@H](CN(C)C)[C@H](C)CN([C@H](C)CO)C(=O)c2cc(NC(=O)c3ccncc3)ccc2O1	DENV2 CPE 34.3
C[C@H](CO)N1C[C@H](C)[C@H](CN(C)C(=O)CN2CCOCC2)Oc2ncc(-c3cncnc3)cc2C1=O	none (no result: DENV2 CPE)
C[C@@H]1CN([C@@H](C)CO)C(=O)c2cc(NC(=O)Cc3cn(C)c4ccccc34)ccc2O[C@H]1CN(C)S(=O)(=O)c1ccc(F)cc1	none (no result: Statin myotox sup)
O=C(C[C@@H]1CC[C@@H](NS(=O)(=O)c2ccc(F)cc2)[C@@H](CO)O1)N1CCC(Cc2ccccc2)CC1	none
COc1cc(-c2cnc3c(NC=O)cc(-c4cccc(C(F)(F)F)c4)cn23)cc(OC)c1OC	none
CC(=O)N(C)C[C@H]1[C@H](c2ccc(-c3ccc(F)cc3)cc2)[C@@H](CO)N1C(C)=O	DENV2 CPE 33.1
C[C@@H]1CCCCO[C@H](CN(C)S(=O)(=O)c2ccc(F)cc2)[C@@H](C)CN([C@H](C)CO)C(=O)c2cc(NC(=O)Nc3cccc4ccccc34)ccc2O1	DENV2 CPE 26.2
Cc1ccc(S(=O)(=O)Nc2cccc3c2O[C@@H](CN(C)S(=O)(=O)c2ccc(F)cc2)[C@@H](C)CN([C@H](C)CO)C3=O)cc1	none
C[C@@H]1CCCCO[C@H](CN(C)C(=O)Nc2ccc(F)cc2)[C@H](C)CN([C@H](C)CO)C(=O)c2cc(NS(C)(=O)=O)ccc2O1	none (no result: Statin myotox sup)

Screening data from PubChem BioAssay.
